Results of several laboratories.
Each line is one published result; the experiments were not run side by side. ≈ marks a conversion by molar mass, not a printed value.
Organism: Mycobacterium tuberculosis variant bovis BCG
Observed: microbial growth

Compound | strain | time | measurement | result
COc1ccc(C=CC(=O)c2ccc(C)cc2)cc1OC | BCG | 7 days | MIC | 25 µg/mL
Fc1ccc(COc2cccc(CNCc3cccnc3)c2)cc1 | ATCC35734 BCG | – | MIC | > 62.5 µM
COc1ccc(C=CC(=O)c2ccccc2)cc1OC | BCG | 7 days | MIC | 6.25 µg/mL
C=CC(c1ccc(-c2ccc(OC)c(C)c2)cc1)n1ccnc1 (stereo not drawn) | BCG | – | MIC50 | 17.3 µM (≈ 5.27 µg/mL)
COc1ccc(C=CC(=O)c2ccc(F)cc2)cc1OC | BCG | 7 days | MIC | 25 µg/mL
Fc1ccc(COc2cccc(CNCc3ccncc3)c2)cc1 | ATCC35734 BCG | – | MIC | > 62.5 µM
C=CC(c1ccc(-c2ccc3cc(OC)ccc3c2)cc1)n1ccnc1 (stereo not drawn) | BCG | – | MIC50 | 9.7 µM (≈ 3.3 µg/mL)
COc1ccc(C=CC(=O)c2cccc([N+](=O)[O-])c2)cc1OC | BCG | 7 days | MIC | 100 µg/mL
C=CC(c1ccc(-c2ccc3[nH]ccc3c2)cc1)n1ccnc1 (stereo not drawn) | BCG | – | MIC50 | 41 µM (≈ 12.3 µg/mL)
c1ccc(COc2ccccc2CNCc2ccncc2)cc1 | ATCC35734 BCG | – | MIC | > 62.5 µM
Nc1cnc(C(=O)O)cn1 | ATCC35734 BCG | 5 days | IC50 | 800 µM
C=CC(c1ccc(-c2ccc3c(c2)OCO3)cc1)n1ccnc1 (stereo not drawn) | BCG | – | MIC50 | 20 µM (≈ 6.09 µg/mL)
Fc1ccc(COc2ccc(CNCc3ccccc3)cc2)cc1 | ATCC35734 BCG | – | MIC | > 62.5 µM
COc1ccc(C=CC(=O)c2ccc([N+](=O)[O-])cc2)cc1OC | BCG | 7 days | MIC | 200 µg/mL
C=CC(c1ccc(-c2ccc(C#N)cc2)cc1)n1ccnc1 (stereo not drawn) | BCG | – | MIC50 | 9.2 µM (≈ 2.63 µg/mL)
